The list is not random: actives were taken first. Their share in the collection is about 2.1%.
ARNT TACC3 PPI: disruptors of ARNT/TACC3 protein interaction, primary screen, biochemical, AlphaScreen, single concentration; Transforming acidic coiled-coil-containing protein 3 (Homo sapiens), Q9Y6A5; AlphaScreen His-ARNT PAS-B/GST-TACC3 binding, luminescence; TACC3 fragment carries E629A point mutation; inhibition, % at 9.99 µM; 390,000 compounds, 0.66% hits;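 active means mean inhibition of replicates at least 50% and at least half of replicates each reaching 50%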;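 further: 0% = complete ARNT plus TACC3 wells and 100% = ARNT alone without TACC3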
SR-BI uptake up: activators of SR-BI mediated DiI-HDL uptake, primary screen, ldlA[mSR-BI] CHO cells, DiI fluorescence | 3 h; 100 = double the neutral-control signal | 320,000 compounds, 0.096% hits | activation, % at 12.5 µM;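 active means mean replicate activation of at least 60% and every replicate at or above 60%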;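 further: 0% = median plate neutral-control signal and 100% = twice that signal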
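Material: SR-BI-overexpressing, LDLR-lacking CHO cells | Dosing: Single compound concentration, delivered by pin transfer | Probe or stimulus: Labelled HDL, 10 µg/mL | Signal: Bottom-read cell fluorescence after medium removal, ex 550/em 595 nm | Schedule: 3 h, 37 °C | Evaluation: HDL uptake via cellular fluorescence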
CAL PDZ FP-1: untagged CAL PDZ binding inhibitors, primary screen, biochemical, fluorescence polarization, HTS. inhibition, % at 24.9 µM. 300,000 compounds, 0.92% hits. purified CAL PDZ, TMR-peptide fluorescence polarization, 1 h. AID 602252, 2012;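 active means mean inhibition of at least 30% with at least half of replicates also reaching 30%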;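 further: 0% = DMSO neutral control and 100% = excess unlabeled competitor peptide PRC23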
miR122 inh: miR-122 Renilla sensor signal increase in Huh7, primary screen, miR-122 inhibitor project, cell-based, single point, plate reader; Huh7 miR-122 Renilla luciferase sensor, 48 h; neutral wells = 0, positive control = 100; activation (reporter increase), % at 12.5 µM; 340,000 compounds, 0.3% hits;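 active means mean replicate activation score at least 90 and every replicate individually at or above 90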;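 further: higher luciferase means less miR-122 activity so hits act as miR-122 inhibitors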
SR-BI HDL uptake: inhibitors of SR-BI mediated HDL lipid uptake, primary screen, ldlA[mSR-BI] cells, fluorescence, single point. 320,000 compounds, 0.96% hits. inhibition, % at 12.5 µM. Scavenger receptor class B member 1 (Mus musculus), Q61009. ldlA[mSR-BI] CHO cells, DiI-HDL uptake fluorescence, 3 h;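 active means mean replicate inhibition of at least 70% and a set share of replicates each scoring 70 or more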;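 further: 0% = median of neutral control wells and 100% = median of positive control wells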
Target sequence (Q61009 whole entry, looked up): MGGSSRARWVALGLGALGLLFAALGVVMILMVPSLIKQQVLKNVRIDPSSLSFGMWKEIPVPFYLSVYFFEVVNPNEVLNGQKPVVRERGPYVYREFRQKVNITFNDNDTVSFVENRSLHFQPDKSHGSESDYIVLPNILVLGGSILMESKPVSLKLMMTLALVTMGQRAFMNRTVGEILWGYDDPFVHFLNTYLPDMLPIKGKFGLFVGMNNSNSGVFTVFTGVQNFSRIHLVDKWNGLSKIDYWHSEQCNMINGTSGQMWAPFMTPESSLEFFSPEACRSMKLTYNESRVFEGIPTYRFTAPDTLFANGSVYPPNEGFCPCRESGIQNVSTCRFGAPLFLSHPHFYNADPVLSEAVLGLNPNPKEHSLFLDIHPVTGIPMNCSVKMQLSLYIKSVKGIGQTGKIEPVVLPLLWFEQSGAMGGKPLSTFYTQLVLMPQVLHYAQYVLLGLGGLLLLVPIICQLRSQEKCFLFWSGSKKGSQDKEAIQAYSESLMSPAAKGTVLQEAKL
CAL PDZ FP-2: CAL PDZ peptide-binding inhibitors, primary screen, biochemical, fluorescence polarization, Cer-tagged CAL PDZ, HTS | inhibition, % at 20 µM | 330,000 compounds, 0.02% hits | purified CAL PDZ, TMR-peptide fluorescence polarization, 1 h | AID 504414, 2011 | Golgi-associated PDZ and coiled-coil motif-containing protein (Homo sapiens), Q9HD26;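 active means highest replicate inhibition of at least 40%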;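 further: plate controls were DMSO neutral control wells for no effect and unlabeled competitor peptide control wells for full effect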
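Control set: unlabelled peptide and DMSO controls / Material: purified CerCALP PDZ construct / Timing: 1 h incubation at room temperature before polarization reading / Doses: 20 µM, one dose / Detection: fluorescence polarization (mP)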
Numbers without * were called inactive; [ ] = remark or other dose.

How did C[C@H](CO)N1C[C@H](C)[C@@H](CN(C)CC2CC2)Oc2c(NC(=O)C3CC3)cccc2C1=O do in these assays?
ARNT TACC3 PPI: 6; SR-BI uptake up: 12; CAL PDZ FP-1: -3; miR122 inh: 149*[16.7 µM]; SR-BI HDL uptake: -12; CAL PDZ FP-2: 0

What do the screens show for `COc1cccc(C#Cc2cnc3c(c2)C(=O)N([C@H](C)CO)C[C@H](C)[C@@H](CN(C)C)O3)c1`?
miR122 inh: 4[16.7 µM]

How did O=C(N/N=C/C1=C(N2CCOCC2)C(=C\c2ccccc2)/CC1)Nc1ccccc1 do in these assays?
ARNT TACC3 PPI: 0; SR-BI uptake up: -74; CAL PDZ FP-1: 3; SR-BI HDL uptake: 74*; CAL PDZ FP-2: -1

Results for CN1c2ccc(-c3ccccc3)cc2[C@H]2[C@H](CCN2S(=O)(=O)c2ccccc2F)[C@@H]1CO ?
ARNT TACC3 PPI: -15; miR122 inh: 12[16.7 µM]

Results for C[C@H]1CN([C@@H](C)CO)C(=O)c2cccc(NC(=O)c3ccncc3)c2O[C@@H]1CN(C)Cc1ccc(C(F)(F)F)cc1 ?
ARNT TACC3 PPI: -4; miR122 inh: 108*[16.7 µM]

What do the screens show for `C[C@H]1CN([C@@H](C)CO)C(=O)c2cc(NC(=O)Cn3cnnn3)ccc2O[C@H]1CN(C)Cc1ccc(Cl)c(Cl)c1`?
miR122 inh: -2[16.7 µM]

How did Cn1cc(CC(=O)Nc2cccc(C#N)c2)c2ccccc21 do in these assays?
ARNT TACC3 PPI: 1; SR-BI uptake up: -3; CAL PDZ FP-1: -5; miR122 inh: 138*; SR-BI HDL uptake: 3; CAL PDZ FP-2: -1

How did C[C@@H]1CN([C@@H](C)CO)C(=O)c2cc(C#Cc3cccnc3)cnc2O[C@H]1CN(C)Cc1ccc(F)cc1 do in these assays?
ARNT TACC3 PPI: 9

How did C[C@H](CO)N1C[C@H](C)[C@@H](CN(C)C(=O)c2ccncc2)Oc2ncc(C3=CCCCC3)cc2C1=O do in these assays?
ARNT TACC3 PPI: 2; miR122 inh: 4[16.7 µM]

Results for COc1cccc(S(=O)(=O)N[C@@H]2CC[C@H](CCn3cc(-c4ccccc4)nn3)O[C@H]2CO)c1 ?
ARNT TACC3 PPI: 11

What do the screens show for `CCOC(=O)C(/C=N/c1cc(C)nn1-c1ccccc1)=C(\C)O`?
ARNT TACC3 PPI: -1; SR-BI uptake up: -5; CAL PDZ FP-1: 61*; miR122 inh: 3; SR-BI HDL uptake: 5; CAL PDZ FP-2: -2

How did O=C(COC(=O)COc1ccccc1)Nc1ccc(Br)cc1F do in these assays?
ARNT TACC3 PPI: -7; SR-BI uptake up: 63*; CAL PDZ FP-1: 0; miR122 inh: 3; SR-BI HDL uptake: -63; CAL PDZ FP-2: 0

How did Cc1cc(C)c(OCC(=O)Nc2ccc3c(c2)OCO3)cc1C do in these assays?
SR-BI uptake up: -3; CAL PDZ FP-1: active; miR122 inh: 6; SR-BI HDL uptake: 3; CAL PDZ FP-2: -2

Results for CO[C@H]1CN(C)C(=O)c2cc(NC(=O)Nc3ccccc3)ccc2OC[C@H](C)N(C(=O)CN(C)C)C[C@H]1C ?
ARNT TACC3 PPI: -5; miR122 inh: -3[16.7 µM]

How did Cc1nnsc1C(=O)Nc1cccc(Cl)c1 do in these assays?
ARNT TACC3 PPI: 0; SR-BI uptake up: 6; CAL PDZ FP-1: 74*; miR122 inh: -8; SR-BI HDL uptake: -6; CAL PDZ FP-2: -1

How did CC(=O)N(C)C[C@@H]1Oc2ncc(-c3cncnc3)cc2C(=O)N([C@@H](C)CO)C[C@H]1C do in these assays?
ARNT TACC3 PPI: -1; miR122 inh: -5[16.7 µM]

How did O=C(CN1C(=O)c2ccccc2C1=O)NNC1=NS(=O)(=O)c2ccccc21 do in these assays?
ARNT TACC3 PPI: 0; SR-BI uptake up: 9; CAL PDZ FP-1: 30*; miR122 inh: -1; SR-BI HDL uptake: -9; CAL PDZ FP-2: -1

What do the screens show for `COc1cc(-c2cc(C(=O)Nc3ccc(N4CCOCC4)cc3)c3ccccc3n2)cc(OC)c1OC`?
SR-BI uptake up: -90; CAL PDZ FP-1: -5; miR122 inh: -4; SR-BI HDL uptake: 90*; CAL PDZ FP-2: -1

How did O=C(Nc1ccccc1C(=O)O)c1cccc(N2C(=O)c3ccccc3C2=O)c1 do in these assays?
ARNT TACC3 PPI: -1; SR-BI uptake up: 25; CAL PDZ FP-1: 51*; SR-BI HDL uptake: -25; CAL PDZ FP-2: -2

What do the screens show for `Cc1noc(C)c1S(=O)(=O)N(C)C[C@@H]1OCCCC[C@@H](C)Oc2ccc(NS(=O)(=O)c3ccc(F)cc3)cc2C(=O)N([C@H](C)CO)C[C@@H]1C`?
ARNT TACC3 PPI: -11; miR122 inh: -2[16.7 µM]

Results for Cc1noc(C)c1NC(=O)N[C@H]1CC[C@@H](CC(=O)N2CCCCC2)O[C@@H]1CO ?
ARNT TACC3 PPI: 5

Results for COc1cc(NS(=O)(=O)c2ccc(NC(=S)NC(=O)/C=C/c3ccc(OC)c(OC)c3)cc2)ncn1 ?
ARNT TACC3 PPI: 3; SR-BI uptake up: -16; CAL PDZ FP-1: 0; miR122 inh: 6; SR-BI HDL uptake: 16; CAL PDZ FP-2: 0

How did COc1ccc(NC(=O)COC(=O)/C=C/c2ccccc2[N+](=O)[O-])cc1 do in these assays?
ARNT TACC3 PPI: -7; SR-BI uptake up: 3; CAL PDZ FP-1: -2; miR122 inh: 9; SR-BI HDL uptake: -3; CAL PDZ FP-2: -1

What do the screens show for `Cc1ccc2[nH]c(C(=O)N/N=C/c3ccccc3C(=O)O)c(-c3ccccc3)c2c1`?
ARNT TACC3 PPI: -1; SR-BI uptake up: 7; CAL PDZ FP-1: -6; miR122 inh: -8; SR-BI HDL uptake: -7; CAL PDZ FP-2: -2

How did COC(=O)c1ccc2c(=O)n(CC3CCCO3)c(SCC(=O)Nc3ccccc3OC)nc2c1 (stereo not drawn) do in these assays?
ARNT TACC3 PPI: -3; SR-BI uptake up: -19; CAL PDZ FP-1: -2; miR122 inh: 190*; SR-BI HDL uptake: 19; CAL PDZ FP-2: 0

Results for C[C@H]1CN([C@@H](C)CO)C(=O)CCCn2cc(nn2)CO[C@H]1CN(C)Cc1cccc(O)c1 ?
ARNT TACC3 PPI: -8; miR122 inh: -7[16.7 µM]

From PubChem
